# Data as given in ChEMBL document CHEMBL1221356, “Synthesis and evaluation of antimigratory and antiproliferative activities of lipid-linked [13]-macro-dilactones” (Bioorg Med Chem Lett, 2010).
# The source made the active and inactive calls. No cut-off for these calls is given here.
# Experiments:
# [1] = tested on: BT-20; test: Antiproliferative activity against human BT20 cells assessed as after 48 hrs by […]; type: functional, cell-based; conditions: BT-20, 48 h
# Method in brief: (§1)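 BT-20 cells, 5,000/well, grown 24 h at 37 °C, 5% CO2 before treatment with a range of concentrations or 1% DMSO for 48 h. Cell number by WST-8 tetrazolium absorbance at 450 nm after 3 h, versus an initial plate read at time of dosing. Four wells per experiment, three independent experiments. IC50 fitted from 48 h mean cell numbers. MIC is significant reduction versus control (t-test).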
# [2] = Therapeutic index, ratio of MLC for humanBT20 cells to MIC for BT20 cells; type: cell-based, BT-20; conditions: human, read-out: TI
# [3] = tested on: BT-20; test: Antiproliferative activity against human BT20 cells assessed as reduction in cell number after 48 hrs by […] assay; type: functional; conditions: for MIC: Homo sapiens, 48 h; method in brief: as §1
# [4] = tested on: MDA-MB-435; test: Antimigratory activity against human MDA-MB-435 cells assessed as mean rate of migration by wound closure assay; type: functional, cell-based
# Method in brief: (§2)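 Screening scratch-wound assay on confluent monolayers in 24-well plates. Medium changed to fresh medium with 100 µM compound or 1% DMSO; wounds of 0.5–1.0 mm2 scraped with a micropipet tip 30 min later. Scored closed/open by inverted microscopy every 12 h for 72 h; antimigratory if wound remained open after DMSO controls closed. Trypan blue exclusion at end. Culture at 37 °C, 5% CO2.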
# [5] = tested on: MDCK; test: Antimigratory activity against MDCK cells assessed as mean rate of migration by wound closure assay; type: functional, cell-based; conditions: Canis lupus familiaris; method in brief: as §2
# [6] = tested on: T47D; test: Antimigratory activity against human T47D cells assessed as mean rate of migration by wound closure assay; type: functional, cell-based; method in brief: as §2
# [7] = tested on: BT-20; test: Activity against human BT20 cells by trypan blue exclusion assay
# [8] = tested on: BT-20; test: Antimigratory activity against human BT20 cells assessed as mean rate of migration after 48 hrs by wound closure assay; type: functional
# Method in brief: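 Kinetic wound-closure assay in confluent BT-20 monolayers grown in MEM with 10% FBS, wounded 30 min after addition of a range of concentrations or DMSO. Wound area measured from digital images at 3–72 h post-wounding.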
SMILES,IC50 [1],selectivity ratio [2],MLC [3],MIC [3],Activity [4],Activity [5],Activity [6],MLC [7],MIC [8]
CCCCCCCCO[C@H]1O[C@@H]2COC(=O)CC[C@H]3O[C@@H]3CCC(=O)O[C@H]2[C@H](O)[C@H]1O,107 µM,> 6,>300 µM,50 µM,Active,Active,inactive,125 µM,50 µM
CCCCCCCCO[C@@H]1O[C@@H]2COC(c3ccccc3)O[C@H]2[C@H](O)[C@H]1O (stereo partly specified),72.1 µM,6,300 µM,50 µM,Active,Active,inactive,,
CCCCCCCCO[C@@H]1O[C@H](CO)[C@@H](O)[C@H](OCc2ccccc2)[C@H]1OCc1ccccc1,61.1 µM,4,100 µM,25 µM,,,,,
CCCCCCCCO[C@H]1O[C@H](CO)[C@@H](O)[C@H](OCc2ccccc2)[C@H]1OCc1ccccc1,52.9 µM,3,75 µM,25 µM,,,,,
CCCCCCCCO[C@H]1O[C@@H]2COC(=O)CC/C=C/CCC(=O)O[C@H]2[C@H](OCc2ccccc2)[C@H]1OCc1ccccc1,85.1 µM,30,300 µM,10 µM,Active,Active,inactive,,
CCCCCCCCO[C@H]1O[C@@H]2COC(=O)CCCCCCC(=O)O[C@H]2[C@H](O)[C@H]1O,38.1 µM,5,50 µM,10 µM,Active,Active,inactive,75 µM,50 µM
CCCCCCCCO[C@H]1O[C@@H]2COC(c3ccccc3)O[C@H]2[C@H](O)[C@H]1O (stereo partly specified),47.1 µM,7.5,75 µM,10 µM,Active,Active,inactive,,
CCCCCCCCO[C@H]1O[C@@H]2COC(=O)CC/C=C/CCC(=O)O[C@H]2[C@H](OC)[C@H]1OC,91.4 µM,6,300 µM,50 µM,Active,Active,inactive,125 µM,75 µM
